Measured values as given in PMC9893515 (Bioorganic chemistry, 2021).
Where two headings read alike, the source gives them in different places.

Biological target: T1, recombinant human TDP2 (Homo sapiens, UniProt O95551)
T1 sequence (O95551 1-362): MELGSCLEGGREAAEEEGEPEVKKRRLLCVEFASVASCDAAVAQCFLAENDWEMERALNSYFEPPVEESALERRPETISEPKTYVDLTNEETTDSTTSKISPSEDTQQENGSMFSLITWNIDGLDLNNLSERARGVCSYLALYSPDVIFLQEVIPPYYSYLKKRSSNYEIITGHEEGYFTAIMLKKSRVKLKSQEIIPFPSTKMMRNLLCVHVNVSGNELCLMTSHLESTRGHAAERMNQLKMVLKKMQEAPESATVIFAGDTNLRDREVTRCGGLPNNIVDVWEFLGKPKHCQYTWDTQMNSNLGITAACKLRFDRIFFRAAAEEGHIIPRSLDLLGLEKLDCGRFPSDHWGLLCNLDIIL
Experiment: Recombinant TDP2 assay
Assay type: biochemical
How it was run: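 Human recombinant TDP2 (25 pM) with 1 nM 18-mer 5'-phosphotyrosyl ssDNA, 3'-α32P-cordycepin-labelled. Reaction ran 15 min at room temperature in Tris-HCl pH 7.5, KCl, MgCl2, EDTA, DTT, BSA and Tween 20. Stopped with formamide loading buffer, then 16% denaturing PAGE and phosphorimaging densitometry of product. […] IC50 is 50% enzyme inhibition.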

[1] = read-out: TDP2 inhibitory activity IC50, mean ± SD from at least three independent experiments, recombinant TDP2

| Compound | IC50 [nM] | IC50 [1] [nM] |
| --- | --- | --- |
| O=C(OCCc1ccc([N+](=O)[O-])cc1)c1noc2c1C(=O)c1cccnc1C2=O [Compound 62, 4-Nitrophenethyl 4,9-dioxo-4,9-dihydroisoxazolo[4,5-g]quinoline-3-carboxylate] | 11000 ± 3800 |  |
| O=C(OCCOC12CC3CC(CC(C3)C1)C2)c1noc2c1C(=O)c1cccnc1C2=O [Compound 63, 2-(((3 s,5s,7s)-Adamantan-1-yl)oxy)ethyl 4,9-dioxo-4,9-dihydroisoxazolo[4,5-g]quinoline-3-carboxylate] |  | 20000 ± 180 |
| O=C1c2ncccc2C(=O)c2c(COc3ccccc3)noc21 [Compound 65, 3-(Phenoxymethyl) isoxazolo[4,5-g]quinoline-4,9-dione] | 820 ± 280 |  |
| O=C1c2ncccc2C(=O)c2c(COc3ccccc3Cl)noc21 [Compound 66, 3-((2-Chlorophenoxy)methyl)isoxazolo[4,5-g]quinoline-4,9-dione] |  | 940 ± 240 |
| CS(=O)(=O)c1ccc(OCc2noc3c2C(=O)c2cccnc2C3=O)cc1 [Compound 67, 3-((4-(Methylsulfonyl)phenoxy)methyl)isoxazolo[4,5-g]quinoline-4,9-dione] | 990 ± 130 |  |
| Ethyl 2-isopropyl-4,9-dioxo-4,9-dihydrofuro[2,3-g]quinoline-3-carboxylate [Compound 37] |  | 37000 ± 2000 |
| Ethyl 2-isopropyl-4,9-dioxo-4,9-dihydrofuro[3,2-g]quinoline-3-carboxylate [Compound 38] |  | > 111000 |

More lines, now with the values ahead:

| IC50 [nM] | IC50 [1] [nM] | Compound |
| --- | --- | --- |
| 740 ± 250 |  | N#Cc1ccc(OCc2noc3c2C(=O)c2cccnc2C3=O)cc1 [Compound 68, 4-((4,9-Dioxo-4,9-dihydroisoxazolo[4,5-g]quinolin-3-yl)methoxy)benzonitrile] |
| 960 ± 200 |  | N#Cc1ccc(OCc2noc3c2C(=O)c2cccnc2C3=O)cc1F [Compound 69, 4-((4,9-Dioxo-4,9-dihydroisoxazolo[4,5-g]quinolin-3-yl)methoxy)-2-fluorobenzonitrile] |
| 460 ± 150 |  | COc1ccc(-c2noc3c2C(=O)c2cccnc2C3=O)cc1OC [Compound 70, 3-(3,4-Dimethoxyphenyl)isoxazolo[4,5-g]quinoline-4,9-dione] |
| 740 ± 250 |  | N#Cc1ccc(-c2noc3c2C(=O)c2cccnc2C3=O)c(F)c1 [Compound 71, 4-(4,9-Dioxo-4,9-dihydroisoxazolo[4,5-g]quinolin-3-yl)-3-fluorobenzonitrile] |
